Data as given in ChEMBL document CHEMBL4665830, “Self-Adjuvanting Cancer Vaccines from Conjugation-Ready Lipid A Analogues and Synthetic Long Peptides” (J Med Chem, 2020).
Active and inactive are the calls of the source. No cut-off for these calls is given here. Where a SMILES comes first, the peptide text is derived from it. [ ]: non-standard residue; d: D form. The star is where a group is joined. X1 = CCCCCCCCCCC[C@H](CC(=O)N[C@H]1[C@H](OC[C@H](NC(=O)C[C@@H](CCCCCCCCCCC)OC(=O)CCCCCCCCC)C(=O)O)O[C@H](CNC(=O)COCCOCCOCCNC(=O)CCCN2C(=O)CC(*)C2=O)[C@@H](OP(=O)(O)O)[C@@H]1OC(=O)C[C@@H](CCCCCCCCCCC)OC(=O)CCCCCCCCC)OC(=O)CCCCCCCCC; X2 = CCCCCCCCCCC[C@H](CC(=O)N[C@H]1[C@H](OC[C@H](NC(=O)C[C@@H](CCCCCCCCCCC)OC(=O)CCCCCCCCC)C(=O)O)O[C@H](COC(=O)COCCOCCOCCNC(=O)CCCN2C(=O)CC(*)C2=O)[C@@H](OP(=O)(O)O)[C@@H]1OC(=O)C[C@@H](CCCCCCCCCCC)OC(=O)CCCCCCCCC)OC(=O)CCCCCCCCC; Mpa = O=C(O)CCS

Experiments:
[1] = biological target: T1, Toll-like receptor 4 (Mus musculus) (UniProt Q9QUK6); experiment: Activation of TLR4 in C57BL/6 mouse dendritic cells assessed as induction of IL-12p40 secretion at 0.098 to 100 nM incubated for 24 hrs by ELISA; details: Dendritic cell, dose nM 0.098-100, time 24.0 hrs
T1 sequence (whole entry): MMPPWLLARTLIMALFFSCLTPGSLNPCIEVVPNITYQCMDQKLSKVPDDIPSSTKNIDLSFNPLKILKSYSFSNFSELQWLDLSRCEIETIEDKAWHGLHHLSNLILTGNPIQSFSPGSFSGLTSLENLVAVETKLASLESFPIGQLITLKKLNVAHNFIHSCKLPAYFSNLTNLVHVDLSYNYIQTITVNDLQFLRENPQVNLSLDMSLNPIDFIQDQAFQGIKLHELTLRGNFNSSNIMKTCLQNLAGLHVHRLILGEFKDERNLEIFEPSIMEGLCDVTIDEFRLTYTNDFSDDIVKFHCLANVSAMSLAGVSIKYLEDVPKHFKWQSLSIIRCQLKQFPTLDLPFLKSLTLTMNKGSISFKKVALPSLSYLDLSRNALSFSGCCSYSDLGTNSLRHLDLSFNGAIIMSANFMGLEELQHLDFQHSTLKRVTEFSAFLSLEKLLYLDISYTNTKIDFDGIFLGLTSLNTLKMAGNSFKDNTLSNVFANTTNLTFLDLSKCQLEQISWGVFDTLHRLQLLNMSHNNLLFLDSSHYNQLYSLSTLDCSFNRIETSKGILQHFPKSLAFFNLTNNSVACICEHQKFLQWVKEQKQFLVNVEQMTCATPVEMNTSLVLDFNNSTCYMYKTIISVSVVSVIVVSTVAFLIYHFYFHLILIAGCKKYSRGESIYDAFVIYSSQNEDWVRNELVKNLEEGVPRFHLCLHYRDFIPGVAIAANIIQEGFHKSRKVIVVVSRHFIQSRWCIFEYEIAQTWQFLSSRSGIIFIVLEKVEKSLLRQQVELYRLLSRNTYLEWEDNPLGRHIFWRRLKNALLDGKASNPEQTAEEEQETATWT
How it was run: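 D1 cells (immature spleen-derived DC line, C57BL/6 H-2b), 50 000 per well in R1-supplemented IMDM, given an equal volume of 2x compound in medium (500 μM DMSO stocks, sonicated 15 min). Incubated 24 h at 37 °C; IL-12p40 in supernatant measured by ELISA. MPLA served as TLR4 control; unconjugated peptide as negative control.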

Mus musculus [2] = experiment: Induction of T-cell activation in C57BL/6 mouse assessed as induction of differentiation into effector memory T cells at 5 nmol dosed intradermally followed by booster dose after 14 days and measured after 7 days; assay type: functional, organism-based; details: time 21.0 day
Mus musculus [3] = experiment: Induction of T-cell activation in C57BL/6 mouse assessed as induction of SIINFEKL-specific T-cell responses in blood at 5 nmol dosed intradermally followed by booster dose after 14 days and measured after 7 days; assay type: functional, organism-based; details: time 21.0 day
Mus musculus [4] = experiment: Induction of T-cell activation in C57BL/6 mouse assessed as induction of SIINFEKL-specific T-cell responses in inguinal lymph nodes at 5 nmol dosed intradermally followed by booster dose after 14 days and measured after 8 days; assay type: functional, organism-based; details: time 22.0 day
Mus musculus [5] = experiment: Induction of T-cell activation in C57BL/6 mouse assessed as induction of SIINFEKL-specific T-cell responses in spleen at 5 nmol dosed intradermally followed by booster dose after 14 days and measured after 8 days; assay type: functional, organism-based; details: time 22.0 day
Mus musculus [6] = experiment: Induction of T-cell activation in C57BL/6 mouse assessed as induction of differentiation into memory CD127+/KLRG1low responses at 5 nmol dosed intradermally followed by booster dose after 14 days and measured after 7 days; assay type: functional, organism-based; details: time 21.0 day
Mus musculus [7] = experiment: Induction of T-cell activation in C57BL/6 mouse assessed as induction of SIINFEKL-specific T-cell responses in blood at 5 nmol dosed intradermally; assay type: functional, organism-based
B3Z = experiment: Induction of T-cell activation in SIINFEKL-specific mouse B3Z cells at 0.875 to 7 uM by colorimetry based in-vitro antigen presentation assay; assay type: functional; details: dose microM 0.875-7
Mus musculus [8] = experiment: Induction of T-cell activation in C57BL/6 mouse assessed as induction of specific killing of the SIINFEKL-loaded target cells in spleen at 5 nmol dosed intradermally followed by booster dose after 14 days and 1 week later injection of cells loaded with SIINFEKL peptide and measured after 18 hrs post last dose by CFSE staining based flow cytometric analysis; assay type: functional, organism-based; details: time 21.0 day
Mus musculus [9] = experiment: Induction of T-cell activation in C57BL/6 mouse assessed as increase in SIINFEKL-specific CD8+ T cells level in inguinal lymph nodes at 5 nmol dosed intradermally followed by booster dose after 14 days and 1 week later injection of cells loaded with SIINFEKL peptide and measured after 18 hrs post last dose by CFSE staining based flow cytometric analysis; assay type: functional, organism-based; details: time 21.0 day

CCCCCCCCCCC[C@H](CC(=O)N[C@H]1[C@H](OC[C@H](NC(=O)C[C@@H](CCCCCCCCCCC)OC(=O)CCCCCCCCC)C(=O)O)O[C@H](COC(=O)CCCCCCCCCCNC(C)=O)[C@@H](OP(=O)(O)O)[C@@H]1OC(=O)C[C@@H](CCCCCCCCCCC)OC(=O)CCCCCCCCC)OC(=O)CCCCCCCCC was tested, and the Activity [1] was “inactive”.

CCCCCCCCCCC[C@H](CC(=O)N[C@H]1[C@H](OC[C@H](NC(=O)C[C@@H](CCCCCCCCCCC)OC(=O)CCCCCCCCC)C(=O)O)O[C@H](COC(=O)COCCOCCOCCNC(C)=O)[C@@H](OP(=O)(O)O)[C@@H]1OC(=O)C[C@@H](CCCCCCCCCCC)OC(=O)CCCCCCCCC)OC(=O)CCCCCCCCC was tested, and the Activity ([1]; filed as activator) was “Active”.

In the case of CCCCCCCCCCC[C@@H](O)CC(=O)N[C@@H]1[C@@H](OC(=O)C[C@H](O)CCCCCCCCCCC)[C@H](O)[C@@H](CO[C@@H]2O[C@H](CO)[C@@H](OP(=O)(O)O)[C@H](OC(=O)C[C@@H](CCCCCCCCCCC)OC(=O)CCCCCCCCC)[C@H]2NC(=O)C[C@@H](CCCCCCCCCCC)OC(=O)CCCCCCCCC)O[C@H]1O, the Activity ([1]; filed as activator) is reported as “Active”.

CCCCCCCCCCC[C@H](CC(=O)N[C@H]1[C@H](OC[C@H](NC(=O)C[C@@H](CCCCCCCCCCC)OC(=O)CCCCCCCCC)C(=O)O)O[C@H](COC(=O)COCCOCCOCCNC(=O)CCCN2C(=O)CC(SCCC(=O)N[C@@H](CC(=O)O)C(=O)N[C@@H](CCC(=O)O)C(=O)N[C@H](C(=O)N[C@@H](CO)C(=O)NCC(=O)N[C@@H](CC(C)C)C(=O)N[C@@H](CCC(=O)O)C(=O)N[C@@H](CCC(N)=O)C(=O)N[C@@H](CC(C)C)C(=O)N[C@@H](CCC(=O)O)C(=O)N[C@@H](CO)C(=O)N[C@H](C(=O)N[C@H](C(=O)N[C@@H](CC(N)=O)C(=O)N[C@@H](Cc3ccccc3)C(=O)N[C@@H](CCC(=O)O)C(=O)N[C@@H](CCCCN)C(=O)N[C@@H](CC(C)C)C(=O)N[C@@H](C)C(=O)N[C@@H](C)C(=O)N[C@@H](C)C(=O)N[C@@H](C)C(=O)N[C@@H](C)C(=O)N[C@@H](CCCCN)C(N)=O)[C@@H](C)CC)[C@@H](C)CC)C(C)C)C2=O)[C@@H](OP(=O)(O)O)[C@@H]1OC(=O)C[C@@H](CCCCCCCCCCC)OC(=O)CCCCCCCCC)OC(=O)CCCCCCCCC (stereo not given in full) ([Mpa](X2)DEVSGLEQLESIINFEKLAAAAAK-NH2) was tested, and the Activity (Mus musculus [2]) was “Active”, the Activity ([1]; filed as activator) was “Active” and the Activity (Mus musculus [3]) was “Active”. The Activity (Mus musculus [4]) was “Active”, the Activity (Mus musculus [5]) was “Active” and the Activity (Mus musculus [6]) was “Active”. For the same compound, the Activity (Mus musculus [7]) was “Active” and the Activity (B3Z) was “Active”.

CCCCCCCCCCC[C@H](CC(=O)N[C@H]1[C@H](OC[C@H](NC(=O)C[C@@H](CCCCCCCCCCC)OC(=O)CCCCCCCCC)C(=O)O)O[C@H](CO)[C@@H](OP(=O)(O)O)[C@@H]1OC(=O)C[C@@H](CCCCCCCCCCC)OC(=O)CCCCCCCCC)OC(=O)CCCCCCCCC was tested, and the Activity ([1]; filed as activator) was “Active”, the Activity (Mus musculus [7]) was “Active” and the Activity (B3Z) was “Active”.

For CCCCCCCCCCC[C@H](CC(=O)N[C@H]1[C@H](OC[C@H](NC(=O)C[C@@H](CCCCCCCCCCC)OC(=O)CCCCCCCCC)C(=O)O)O[C@H](CNC(=O)COCCOCCOCCNC(=O)CCCN2C(=O)CC(SCCC(=O)N[C@@H](CC(=O)O)C(=O)N[C@@H](CCC(=O)O)C(=O)N[C@H](C(=O)N[C@@H](CO)C(=O)NCC(=O)N[C@@H](CC(C)C)C(=O)N[C@@H](CCC(=O)O)C(=O)N[C@@H](CCC(N)=O)C(=O)N[C@@H](CC(C)C)C(=O)N[C@@H](CCC(=O)O)C(=O)N[C@@H](CO)C(=O)N[C@H](C(=O)N[C@H](C(=O)N[C@@H](CC(N)=O)C(=O)N[C@@H](Cc3ccccc3)C(=O)N[C@@H](CCC(=O)O)C(=O)N[C@@H](CCCCN)C(=O)N[C@@H](CC(C)C)C(=O)N[C@@H](C)C(=O)N[C@@H](C)C(=O)N[C@@H](C)C(=O)N[C@@H](C)C(=O)N[C@@H](C)C(=O)N[C@@H](CCCCN)C(N)=O)[C@@H](C)CC)[C@@H](C)CC)C(C)C)C2=O)[C@@H](OP(=O)(O)O)[C@@H]1OC(=O)C[C@@H](CCCCCCCCCCC)OC(=O)CCCCCCCCC)OC(=O)CCCCCCCCC (stereo not given in full) ([Mpa](X1)DEVSGLEQLESIINFEKLAAAAAK-NH2), the Activity (Mus musculus [2]) was “Active”, the Activity [1] was “inactive” and the Activity (Mus musculus [8]) was “Active”. The Activity (Mus musculus [3]) was “Active”, the Activity (Mus musculus [4]) was “Active” and the Activity (Mus musculus [5]) was “Active”. For the same compound, the Activity (Mus musculus [6]) was “Active”, the Activity (Mus musculus [7]) was “Active” and the Activity (B3Z) was “Active”. For the same compound, the Activity (Mus musculus [9]) was “Active”.

With CCCCCCCCCCC[C@H](CC(=O)N[C@H]1[C@H](OC[C@H](NC(=O)C[C@@H](CCCCCCCCCCC)OC(=O)CCCCCCCCC)C(=O)O)O[C@H](CNC(=O)COCCOCCOCCNC(C)=O)[C@@H](OP(=O)(O)O)[C@@H]1OC(=O)C[C@@H](CCCCCCCCCCC)OC(=O)CCCCCCCCC)OC(=O)CCCCCCCCC the Activity ([1]; filed as activator) was “Active”.
